Measurements from ChEMBL document CHEMBL4152215, “Anti-leishmanial click modifiable thiosemicarbazones: Design, synthesis, biological evaluation and in silico studies” (Eur J Med Chem, 2018).

Key:
Mus musculus [1] = experiment: Acute toxicity in mouse assessed as effect on spleen morphology at 75 mg/kg, ip measured up to 7 days by histopathological analysis; assay type: organism-based; conditions: in vivo, 168 h
Method in brief: (§1)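 Groups of six mice dosed by intraperitoneal injection at 5, 10, 25, 50 and 75 mg/kg, with propylene glycol as vehicle and control. Spleen, lung, liver and kidney taken from the 75 mg/kg animals and examined for texture.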

Mus musculus [2] = experiment: Acute toxicity in mouse assessed as effect on kidney morphology at 125 mg/kg, po administered via gavage measured after 24 hrs and followed up to 7 days by histopathological analysis; assay type: organism-based; conditions: in vivo
Method in brief: (§2)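 Male mice (25-30 g), six per group, fasted overnight and weighed before dosing. Compound suspended in aqueous 1% gum acacia and given by oral gavage in ascending doses of 25, 50, 75, 100 and 125 mg/kg/day (groups I-V). Vehicle group received gum acacia at up to 1 mL/100 g. Mortality recorded at 24 h and followed for seven days. Spleen, lung, liver and kidney examined.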

Leishmania major [3] = experiment: Antileishmanial activity against Leishmania major assessed as parasite survival at 0.25 uM after 48 hrs in presence of 20 uM folinic acid relative to control; assay type: functional
Method in brief: (§3)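 L. major promastigotes in log phase (10⁶ parasites) pre-incubated with folic or folinic acid (20 or 100 µM), washed, resuspended in PBS for 1 h at room temperature, then returned to culture medium in 24-well plates. Compounds added at the fixed concentration, with trimethoprim at 100 µM. Incubated 48 h; living parasites counted per mL against untreated control wells.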

Mus musculus [4] = experiment: Acute toxicity in mouse up to 125 mg/kg/day, po administered via gavage measured after 24 hrs and followed up to 7 days; assay type: organism-based; conditions: in vivo; method in brief: as §2
Mus musculus [5] = experiment: Acute toxicity in mouse assessed as induction of death at 25 to 125 mg/kg/day, po administered via gavage measured during 3 days post dose; assay type: organism-based; conditions: in vivo, 72 h; method in brief: as §2
Leishmania major [6] = experiment: Antileishmanial activity against axenic amastigote form of Leishmania major assessed as parasite growth inhibition after 72 hrs by resazurin dye based assay; assay type: functional, organism-based
Method in brief: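 Axenic L. major amastigotes, generated in RPMI-1640 with 10% heat-inactivated FCS, penicillin/streptomycin and L-glutamine, seeded at 2 x 10³ cells/ml onto serially diluted compound (0.04-10 final). Held at 31°C, 5% CO₂, humidified, for 72 h. Resazurin added at 68 h and read at 72 h (ex 530/em 590 nm). IC50 from sigmoidal dose-response curves; mean ± SEM, triplicate experiments in duplicate.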

Mus musculus [7] = experiment: Acute toxicity in mouse assessed as effect on lung morphology at 125 mg/kg, po administered via gavage measured after 24 hrs and followed up to 7 days by histopathological analysis; assay type: organism-based; conditions: in vivo; method in brief: as §2
Mus musculus [8] = experiment: Acute toxicity in mouse assessed as effect on spleen morphology at 125 mg/kg, po administered via gavage measured after 24 hrs and followed up to 7 days by histopathological analysis; assay type: organism-based; conditions: in vivo; method in brief: as §2
[9] = Cytotoxicity against African green monkey Vero cells assessed as reduction in cell viability after 72 hrs by crystal violet staining based assay; conditions: chlorocebus sabaeus
Method in brief: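 Vero cells seeded at 1×10^5 cells/well in MEM with 5% heat-inactivated FBS. Viability by crystal violet staining; CC50 from concentration-response. At least 3 separate experiments, each in duplicate.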

Mus musculus [10] = experiment: Acute toxicity in mouse assessed as effect on lung morphology at 75 mg/kg, ip measured up to 7 days by histopathological analysis; assay type: organism-based; conditions: in vivo, 168 h; method in brief: as §1
Leishmania major [11] = experiment: Antileishmanial activity against Leishmania major assessed as parasite survival at 0.25 uM after 48 hrs in presence of 100 uM folic acid relative to control; assay type: functional; method in brief: as §3
Leishmania major [12] = experiment: Antileishmanial activity against Leishmania major assessed as parasite survival at 0.25 uM after 48 hrs relative to control; assay type: functional; method in brief: as §3
Leishmania major [13] = experiment: Antileishmanial activity against Leishmania major assessed as parasite survival at 0.25 uM after 48 hrs in presence of 20 uM folic acid relative to control; assay type: functional; method in brief: as §3
Mus musculus [14] = experiment: Acute toxicity in mouse assessed as effect on body weight at 25 to 125 mg/kg/day, po administered via gavage measured during 3 days post dose; assay type: organism-based; conditions: in vivo, 72 h; method in brief: as §2
Mus musculus [15] = experiment: Acute toxicity in mouse assessed as effect on kidney morphology at 75 mg/kg, ip measured up to 7 days by histopathological analysis; assay type: organism-based; conditions: in vivo, 168 h; method in brief: as §1
Leishmania major [16] = experiment: Potency index, ratio of miltefosine IC50 to compound IC50 for antileishmanial activity axenic amastigote form of Leishmania major; assay type: functional
Leishmania major [17] = experiment: Antileishmanial activity against Leishmania major assessed as parasite survival at 0.25 uM after 48 hrs in presence of 100 uM folinic acid relative to control; assay type: functional; method in brief: as §3
Mus musculus [18] = experiment: Acute toxicity in mouse assessed as effect on liver morphology at 125 mg/kg, po administered via gavage measured after 24 hrs and followed up to 7 days by histopathological analysis; assay type: organism-based; conditions: in vivo; method in brief: as §2
Mus musculus [19] = experiment: Acute toxicity in mouse assessed as effect on liver morphology at 75 mg/kg, ip measured up to 7 days by histopathological analysis; assay type: organism-based; conditions: in vivo, 168 h; method in brief: as §1
Leishmania major [20] = experiment: Antileishmanial activity against promastigote form of Leishmania major assessed as parasite growth inhibition after 48 hrs by alamar blue assay; assay type: functional, organism-based
[21] = Selectivity index, ratio of CC50 African green monkey Vero cells to IC50 for promastigote form of Leishmania major; assay type: toxicity; conditions: Vero cells versus Leishmania major promastigotes, read-out: Ratio CC50/IC50
Method in brief: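 Selectivity index calculated as Vero CC50 (72 h crystal violet) divided by promastigote IC50.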

Mus musculus [22] = experiment: Acute toxicity in mouse assessed as effect on survival up to 75 mg/kg dosed via parenteral route measured up to 7 days; assay type: organism-based; conditions: in vivo, 168 h; method in brief: as §1
Leishmania major [23] = experiment: Antileishmanial activity against Leishmania major assessed as parasite survival at 0.16 uM after 48 hrs relative to control; assay type: functional; method in brief: as §3
Leishmania major [24] = experiment: Potency index, ratio of miltefosine IC50 to compound IC50 for antileishmanial activity promastigote form of Leishmania major; assay type: functional
Leishmania major [25] = experiment: Antileishmanial activity against Leishmania major assessed as parasite survival at 0.16 uM after 48 hrs in presence of 20 uM folic acid relative to control; assay type: functional; method in brief: as §3
Leishmania major [26] = experiment: Antileishmanial activity against Leishmania major assessed as parasite survival at 0.16 uM after 48 hrs in presence of 20 uM folinic acid relative to control; assay type: functional; method in brief: as §3
Leishmania major [27] = experiment: Antileishmanial activity against Leishmania major assessed as parasite survival at 0.16 uM after 48 hrs in presence of 100 uM folinic acid relative to control; assay type: functional; method in brief: as §3
Leishmania major [28] = experiment: Antileishmanial activity against Leishmania major assessed as parasite survival at 0.16 uM after 48 hrs in presence of 100 uM folic acid relative to control; assay type: functional; method in brief: as §3

SMILES: C#CCOc1ccc(/C=N/NC(N)=S)cc1OC
- Activity (Mus musculus [1]): Non-Toxic
- Activity (Mus musculus [2]): Non-Toxic
- Activity (Leishmania major [3]): 90%
- Activity (Mus musculus [4]): Non-Toxic
- Activity (Mus musculus [5]): Non-Toxic
- IC50 (Leishmania major [6]): 1.4 µM
- Activity (Mus musculus [7]): Non-Toxic
- Activity (Mus musculus [8]): Non-Toxic
- CC50 at 72 h [9]: 828 µM
- Activity (Mus musculus [10]): Non-Toxic
- Activity (Leishmania major [11]): 97%
- Activity (Leishmania major [12]): 25%
- Activity (Leishmania major [13]): 89%
- Activity (Mus musculus [14]): Non-Toxic
- Activity (Mus musculus [15]): Non-Toxic
- Ratio IC50 (Leishmania major [16]): 6
- Activity (Leishmania major [17]): 98%
- Activity (Mus musculus [18]): Non-Toxic
- Activity (Mus musculus [19]): Non-Toxic
- IC50 (Leishmania major [20]): 0.227 µM
- selectivity ratio [21]: 3640
- Activity (Mus musculus [22]): Non-Toxic

SMILES: COc1cc(/C=N\NC(N)=S)ccc1OCc1cn(CC(=O)c2ccc(Br)cc2)nn1
- IC50 (Leishmania major [6]): 5.1 µM
- IC50 (Leishmania major [20]): 3.97 µM

SMILES: COc1cc(/C=N/NC(N)=S)ccc1OCc1cn(CC(=O)c2ccc(C)cc2)nn1
- IC50 (Leishmania major [6]): 4.97 µM
- IC50 (Leishmania major [20]): 4.82 µM

SMILES: COc1ccc(/C=N\NC(N)=S)cc1OCc1cn(CC(=O)c2ccc(Cl)cc2)nn1
- IC50 (Leishmania major [6]): 1.69 µM
- Ratio IC50 (Leishmania major [16]): 5
- IC50 (Leishmania major [20]): 0.798 µM

SMILES: COc1cc(/C=N\NC(N)=S)ccc1OCc1cn(CC(=O)c2ccc(Cl)cc2)nn1
- IC50 (Leishmania major [6]): 5.4 µM
- IC50 (Leishmania major [20]): 4.76 µM

SMILES: COc1ccc(/C=N/NC(N)=S)cc1OCc1cn(-c2ccc(S(N)(=O)=O)cc2)nn1
- IC50 (Leishmania major [6]): 4.35 µM
- IC50 (Leishmania major [20]): 4.38 µM

SMILES: C/C(=N/NC(N)=S)c1ccc(OCc2cn(CC(=O)c3ccc(Br)cc3)nn2)cc1
- Activity (Leishmania major [23]): 23%
- Activity (Mus musculus [1]): Non-Toxic
- Activity (Mus musculus [2]): Non-Toxic
- Activity (Mus musculus [4]): Non-Toxic
- Activity (Mus musculus [5]): Non-Toxic
- IC50 (Leishmania major [6]): 1 µM
- Activity (Mus musculus [7]): Non-Toxic
- Activity (Mus musculus [8]): Non-Toxic
- CC50 at 72 h [9]: 509 µM
- Activity (Mus musculus [10]): Non-Toxic
- Ratio IC50 (Leishmania major [24]): 55.6
- Activity (Leishmania major [25]): 91%
- Activity (Mus musculus [14]): Non-Toxic
- Activity (Mus musculus [15]): Non-Toxic
- Ratio IC50 (Leishmania major [16]): 8
- Activity (Leishmania major [26]): 90%
- Activity (Mus musculus [18]): Non-Toxic
- Activity (Mus musculus [19]): Non-Toxic
- Activity (Leishmania major [27]): 99%
- IC50 (Leishmania major [20]): 0.14 µM
- selectivity ratio [21]: 3630
- Activity (Mus musculus [22]): Non-Toxic
- Activity (Leishmania major [28]): 99%

SMILES: COc1ccc(/C=N/NC(N)=S)cc1OCc1cn(CC(=O)c2ccc(F)cc2)nn1
- IC50 (Leishmania major [6]): 4.83 µM
- IC50 (Leishmania major [20]): 2.52 µM

SMILES: C/C(=N/NC(N)=S)c1ccc(OCc2cn(-c3ccc(C(=O)O)cc3)nn2)cc1
- IC50 (Leishmania major [6]): 6.04 µM
- IC50 (Leishmania major [20]): 7.41 µM

SMILES: COc1cc(/C=N/NC(N)=S)ccc1OCc1cn(CC(=O)c2ccc(F)cc2)nn1
- IC50 (Leishmania major [6]): 6.46 µM
- IC50 (Leishmania major [20]): 6.93 µM

SMILES: COc1ccc(/C=N\NC(N)=S)cc1OCc1cn(CC(=O)c2ccccc2)nn1
- IC50 (Leishmania major [6]): 4.38 µM
- IC50 (Leishmania major [20]): 4.4 µM

SMILES: COc1ccc(/C=N/NC(N)=S)cc1OCc1cn(CC(=O)c2ccc(C)cc2)nn1
- IC50 (Leishmania major [6]): 2.18 µM
- Ratio IC50 (Leishmania major [16]): 4
- IC50 (Leishmania major [20]): 0.99 µM

SMILES: COc1cc(/C=N/NC(N)=S)ccc1OCc1cn(-c2ccc(C(=O)O)cc2)nn1
- IC50 (Leishmania major [6]): 5.6 µM
- IC50 (Leishmania major [20]): 5.74 µM

SMILES: COc1ccc(/C=N/NC(N)=S)cc1OCc1cn(-c2ccc(C(=O)O)cc2)nn1
- IC50 (Leishmania major [6]): 4.78 µM
- IC50 (Leishmania major [20]): 5 µM

SMILES: COc1ccc(/C=N\NC(N)=S)cc1OCc1cn(CC(=O)c2ccc(Br)cc2)nn1
- IC50 (Leishmania major [6]): 4.48 µM
- IC50 (Leishmania major [20]): 5.69 µM

SMILES: COc1cc(/C=N\NC(N)=S)ccc1OCc1cn(CC(=O)c2ccccc2)nn1
- IC50 (Leishmania major [6]): 5.39 µM
- IC50 (Leishmania major [20]): 4.87 µM

SMILES: C/C(=N/NC(N)=S)c1ccc(OCc2cn(-c3ccc(S(N)(=O)=O)cc3)nn2)cc1
- IC50 (Leishmania major [6]): 8.26 µM
- IC50 (Leishmania major [20]): 6.79 µM

SMILES: CCCCCCCCCCCCCCCCOP(=O)([O-])OCC[N+](C)(C)C [MILTEFOSINE]
- IC50 (Leishmania major [6]): 8.09 µM
